For data set [1], the system named is U2OS. The data set can be described thus: Effect on His-tagged human P23H rhodopsin expressed in U2OS cells assessed as increase localization of P23H rhodopsin using […] as substrate at 17 to 20 uM incubated for overnight and measured by immunofluorescence microscopy analysis. In kind it is functional, cell-based. The note with it: dose 17-20 µM, time 12.0 hrs. Summed up:
(§1)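 U2OS cells stably carrying C-terminal His-tagged human P23H rhodopsin, grown on polylysine coverslips. Incubated overnight in the dark with 1 μg/mL tetracycline plus compound at 17 or 20 μM (DMSO ≤0.1%); 9-cis-retinal at 5 μM serves as control. Cells fixed in 4% PFA. Surface rhodopsin stained with RetP1 before permeabilisation, total rhodopsin with anti-His after 0.1% Triton. Epifluorescence imaging, 3 independent experiments.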

The next data set deals with ARPE-19. The data set can be described thus: Cytotoxicity against human ARPE-19 cells assessed as reduction in cell viability at 25 uM measured after 24 hrs by Cell-titre blue assay. It is filed as toxicity, cell-based. The conditions noted are these: arpe-19, 24 h. An outline of the steps: (§2)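 HepG2 (DMEM) or ARPE-19 (DMEM/F12) cells seeded at 1 × 10⁴ per well. Next day given medium with 2% FBS and 1 g/L glucose containing 25 μM compound, for 24 h at 37 °C. CellTiter Blue then added for 4 h; fluorescence read at 560/590 nm. Viability expressed as % of DMSO-treated cells; at least three independent measurements.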

The species entered for another data set is Bos taurus. The data set can be described thus: Binding affinity to bovine opsin assessed as rate constant preincubated for 30 mins followed by […] addition and measured after 30 mins by UV-visible spectra method. The note with it: time 60.0 min. Summed up:
(§3)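 Opsin from bovine rod outer segments diluted to ~20-25 μM in PBS with 1% N-dodecyl-β-maltoside. Bleached with 532 nm green light, then pre-incubated with compound for 30 min at room temperature. 9-cis-retinal added, equimolar to opsin. Isorhodopsin formation read at 485 nm over 0–29 min. One-phase association fit gives the pseudo-first-order k, compared with DMSO vehicle. At least three repeats.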

For another data set, the system named is HepG2. The data set can be described thus: Cytotoxicity against human HepG2 cells assessed as reduction in cell viability at 25 uM measured after 24 hrs by Cell-titre blue assay. It is filed as toxicity, cell-based. The conditions noted are these: hepg2, 24 h. Summed up: as §2
A short description of data set [2]: Half life of compound. In kind it is physicochemical.
The subject of data set [3] is U2OS. The data set can be described thus: Effect on His-tagged human P23H rhodopsin expressed in U2OS cells assessed as increase localization of P23H rhodopsin using […] as substrate at 17 uM incubated for overnight and measured by immunofluorescence microscopy analysis. In kind it is cell-based. The conditions noted are these: time 12.0 hrs. Summed up: as §1

The target in the next data set is Rhodopsin (Bos taurus) (UniProt P02699). The data set can be described thus: Binding affinity to bovine rhodopsin assessed as rate constant preincubated for 30 mins followed by […] addition and measured after 30 mins by UV-visible spectra method. The note with it: time 60.0 min. An outline of the steps:
as §3

Molecules are shown by their SMILES. Calls of active or inactive are those of the source. The rule behind the calls is not given here.

Rhodopsin (Bos taurus), sequence (P02699 whole entry): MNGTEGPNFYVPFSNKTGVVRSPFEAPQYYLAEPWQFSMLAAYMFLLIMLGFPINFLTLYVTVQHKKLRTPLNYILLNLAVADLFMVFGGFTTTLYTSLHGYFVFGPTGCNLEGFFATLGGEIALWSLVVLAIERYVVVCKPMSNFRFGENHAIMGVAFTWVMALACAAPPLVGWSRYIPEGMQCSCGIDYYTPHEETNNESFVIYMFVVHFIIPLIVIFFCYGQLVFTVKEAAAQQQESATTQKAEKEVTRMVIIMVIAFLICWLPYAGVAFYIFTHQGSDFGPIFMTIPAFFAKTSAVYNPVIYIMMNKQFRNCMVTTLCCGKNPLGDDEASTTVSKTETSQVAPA

For `O=Cc1ccc(C(=O)N2CCN(c3cc(C(F)(F)F)cc(C(F)(F)F)c3)CC2)cc1`, the outcome with U2OS [1] was Active. For the same compound, the Activity entry with ARPE-19 and in the data set on HepG2 was “Non-Toxic” throughout. Besides, the K in the data set listed under Bos taurus came out at 0.64 min⁻¹.

For `C=CC(=O)Nc1ccc(CNC(=O)c2c(C)cccc2C)cc1`, the Activity entry with ARPE-19 and in the data set on HepG2 was “Non-Toxic” throughout. Further, in the data set listed under Bos taurus, the K came to 0.62 min⁻¹.

For the compound `CC1=C(/C=C/C(=O)N2CCC(C(N)=O)CC2)C(C)(C)CCC1`, the result in the data set on U2OS [1] was Active.

`CC1=C(/C=C/C(=O)N2CCC(NC=O)CC2)C(C)(C)CCC1`: in the data set on U2OS [1], the outcome was Active.

As for `Cc1cccc(C)c1N1CCN(C(=O)c2ccc(C#N)cc2)CC1`, the result in the data set on U2OS [1] was Active.

In the case of `Cc1cccc(C)c1NC(=O)/C=C/c1ccc(C=O)cc1`, in the data set on U2OS [1], the outcome was Active. Further, the Activity result with ARPE-19 and in the data set on HepG2 was “Non-Toxic” in each case.

Usually half-life stands for how long it takes for the measured level to halve. A high value points to slow decline. Take `CC(=O)/C=C/C1=C(C)CCCC1(C)C` [BETA-IONONE]: the Activity result with ARPE-19 and in the data set with HepG2 was “Non-Toxic” in each case. Besides, in the data set listed under Bos taurus, the K was determined as 0.2 min⁻¹. This compound also returned a half-life in data set [2] of 3.6 min.

In the case of `CC1=C(CNc2ccc(C(=O)O)cc2)C(C)(C)CCC1`, the outcome in the data set on U2OS [1] was Active.

With `O=Cc1ccc(COC(=O)c2cc(C(F)(F)F)cc(C(F)(F)F)c2)cc1`, the Activity result in the data set with ARPE-19 and in the data set on HepG2 was “Non-Toxic” each time. Besides, in the data set on U2OS [3], the outcome was Active. The K at Rhodopsin (Bos taurus) was 0.44 min⁻¹.

For `Cc1cccc(C)c1N1CCN(C(=O)c2ccc(C(N)=O)cc2)CC1`, the Activity result with ARPE-19 and in the data set with HepG2 was “Non-Toxic” in each case.

As for `CC1=C(CNc2ccc(C#N)cc2)C(C)(C)CCC1`, the K in the data set filed under Bos taurus was determined as 0.31 min⁻¹. The result in the data set with U2OS [3] was Active. Besides, the Activity with HepG2 came to 25%.

For `C=CC(=O)Nc1ccc(NC(=O)c2cc(C(F)(F)F)cc(C(F)(F)F)c2)cc1`, the result in the data set with U2OS [1] was Active.

`C=C(C(=O)Nc1ccc(NC(=O)c2c(C)cccc2C)cc1)C(F)(F)F`: the outcome in the data set on U2OS [1] was Active.

Turning to `CC1=C(/C=C/C(C)N2CCc3cc(C=O)ccc3C2)C(C)(C)CCC1` (stereo unspecified), the Activity entry with ARPE-19 and in the data set on HepG2 was “Non-Toxic” throughout.

As to `NC(=O)c1ccc(N2CCN(C(=O)c3cc(C(F)(F)F)cc(C(F)(F)F)c3)CC2)cc1`, the result with U2OS [1] was Active. In addition, the Activity result in the data set with ARPE-19 and in the data set on HepG2 was “Non-Toxic” throughout. Also, in the data set listed under Bos taurus, the K was found to be 0.62 min⁻¹.

On to `O=C(O)c1ccc(COC(=O)c2cc(C(F)(F)F)cc(C(F)(F)F)c2)cc1`, for which the Activity entry in the data set on ARPE-19 and in the data set with HepG2 was “Non-Toxic” in each case. Moreover, the result in the data set with U2OS [3] was Active. Besides, the K at Rhodopsin (Bos taurus) was 0.62 min⁻¹.

Turning to `Cc1cccc(C)c1-c1ccc(CNc2ccc(C(N)=O)cc2)o1`, the K in the data set listed under Bos taurus is 0.61 min⁻¹.

For `CC1=C(CNc2ccc(C(N)=O)cc2)C(C)(C)CCC1`, the result in the data set on U2OS [1] was Active. In addition, the K in the data set listed under Bos taurus stood at 0.59 min⁻¹.

`Cc1cccc(C)c1/C=C/C(=O)NCc1ccc(C(=O)O)cc1`: the result in the data set on U2OS [1] was Active.

In the case of `C=CC(=O)Nc1ccc(NC(=O)c2c(C)cccc2C)cc1`, the result in the data set with U2OS [1] was Active.

As for `Cc1cccc(C)c1C(=O)N1CCN(c2ccc(C(=O)O)cc2)CC1`, in the data set on U2OS [1], the result was Active.

`CC1=C(/C=C/C(=O)N2CCC(C#N)CC2)C(C)(C)CCC1`: the K in the data set filed under Bos taurus amounted to 0.63 min⁻¹. Further, the Activity with HepG2 is 50%.

Take `O=Cc1ccc(N2CCN(C(=O)c3cc(C(F)(F)F)cc(C(F)(F)F)c3)CC2)cc1`: the outcome in the data set with U2OS [1] was Active. The Activity result with ARPE-19 and in the data set on HepG2 was “Non-Toxic” in each case. Besides, the K in the data set filed under Bos taurus was determined as 0.41 min⁻¹.

(Values after ChEMBL document CHEMBL5038610, “Ligand-based rational design, synthesis and evaluation of novel potential chemical chaperones for opsin” (Eur J Med Chem, 2021).)
